Measurements from ChEMBL document CHEMBL1129512, “Studies on the mechanism of phosphatidylinositol 3-kinase inhibition by wortmannin and related analogs” (J Med Chem, 1996).
“And” between values parts separate entries of the source, which are not always exact repeats. Equal values may be shown once.

Tests used:
[1] = In vitro inhibitory activity against Phosphatidylinositol 3-Kinase
Summary of the method: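 Purified PI 3-kinase from bovine brain was used as the enzyme source. Results are reported as IC50 values.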

[2] = test system: Mus musculus; test: In vivo inhibition of tumor growth in C3H Mammary model was evaluated at dose 0.50 mg/kg peroral administration; assay type: functional; details: route oral
Summary of the method: (§1)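 Murine tumours were serially passaged as tumour fragments, implanted s.c. by trochar in the axillary region. Daily oral dosing began 1 day after implant, as a suspension in 2.5% emulphor EL-620 in 0.9% NaCl. There were 10 randomized mice per group. Tumours were measured by caliper the day after the last dose, with weight = length × width² × 0.5. Inhibition was 100 × (1 − mean treated/mean control weight). A group was toxic if lethality was >25%.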

[3] = test system: Mus musculus; test: In vivo inhibition of tumor growth in C3H Mammary model was evaluated at dose 1.0 mg/kg peroral administration; assay type: functional; details: route oral; summary of the method: as §1
[4] = test system: Mus musculus; test: IIn vivo inhibition of tumor growth in B-16 melanoma model was evaluated by inhibition of tumor growth at dose 0.75 mg/kg peroral administration; assay type: functional; details: B16, route oral; summary of the method: as §1
[5] = test system: Mus musculus; test: In vivo inhibition of tumor growth B-16 melanoma model was evaluated at dose 1.50 mg/kg peroral administration; assay type: functional; details: B16, route oral; summary of the method: as §1
[6] = test system: Mus musculus; test: In vivo inhibition of tumor growth in 6C3HED lymphosarcomal was evaluated at dose 0.75 mg/kg peroral administration; assay type: functional; details: route oral; summary of the method: as §1
[7] = test system: Mus musculus; test: In vivo inhibition of tumor growth in 6C3HED lymphosarcomal was evaluated at dose 1.50 mg/kg peroral administration; assay type: functional; details: route oral; summary of the method: as §1
[8] = test system: Mus musculus; test: In vivo inhibition of tumor growth in C-26 colon model was evaluated dose 0.75 mg/kg peroral administration; assay type: functional; details: route oral; summary of the method: as §1
[9] = test system: Mus musculus; test: In vivo inhibition of tumor growth in C-26 colon model was evaluated dose 1.50 mg/kg peroral administration; assay type: functional; details: route oral; summary of the method: as §1
[10] = test system: Mus musculus; test: In vivo inhibition of tumor growth in C3H Mammary model was evaluated at dose 2.50 mg/kg peroral administration; assay type: functional; details: route oral; summary of the method: as §1
[11] = test system: Mus musculus; test: In vivo inhibition of tumor growth in Lewis lung model was evaluated at dose 0.75 mg/kg peroral administration; assay type: functional; details: route oral; summary of the method: as §1
[12] = test system: Mus musculus; test: In vivo inhibition of tumor growth in Lewis lung model was evaluated at dose 1.50 mg/kg peroral administration; assay type: functional; details: route oral; summary of the method: as §1
[13] = test system: Mus musculus; test: In vivo inhibition of tumor growth in M-5076 ovarian model was evaluated at dose 0.75 mg/kg peroral administration; assay type: functional; details: M5076, route oral
Summary of the method: (§2)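 For the murine M-5076 ovarian tumour, fragments were implanted s.c. by trochar in the axilla. Daily oral dosing began 5 days after implant, as a suspension in 2.5% emulphor EL-620/0.9% NaCl. There were 10 randomized mice per group.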

[14] = test system: Mus musculus; test: In vivo inhibition of tumor growth in M-5076 ovarian model was evaluated at dose 1.50 mg/kg peroral administration; assay type: functional; details: M5076, route oral; summary of the method: as §2
[15] = test system: Mus musculus; test: In vivo inhibition of tumor growth in X-5563 plasma cell myeloma model was evaluated at dose 1.25 mg/kg peroral administration; assay type: functional; details: route oral
[16] = test system: Homo sapiens; test: In vivo inhibition of tumor growth in PANC-1 pancreatic model was evaluated at dose 0.75 mg/kg peroral administration; assay type: functional; details: route oral
Summary of the method: (§3)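 Human xenograft fragments were implanted s.c. via trochar in the axillary region of mice. Daily oral dosing began 7 days after implant, as a suspension in 2.5% emulphor EL-620 in 0.9% NaCl. There were 10 randomized mice per group. Tumours were measured by caliper 5 days after the last dose, with weight = length × width² × 0.5. Inhibition was 100 × (1 − treated/control mean weight), and toxic meant lethality >25%.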

[17] = test system: Homo sapiens; test: In vivo inhibition of tumor growth in VRC5 colon model was evaluated at dose 0.75 mg/kg peroral administration; assay type: functional; details: route oral
[18] = test system: Homo sapiens; test: In vivo inhibition of tumor growth in VRC5 colon model was evaluated at dose 1.50 mg/kg peroral administration; assay type: functional; details: route oral
[19] = test system: Homo sapiens; test: In vivo toxicity against PI 3-Kinase in GC3 colon model was evaluated by inhibition of tumor growth at dose 0.75 mg/kg peroral administration; assay type: functional; details: route oral; summary of the method: as §3
[20] = test system: Homo sapiens; test: In vivo inhibition of tumor growth IGROV1 ovarian model was evaluated at dose 0.75 mg/kg peroral administration; assay type: functional; details: IGROV-1, route oral
Summary of the method: (§4)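 HC1 colon and IGROV1 ovarian xenografts were implanted s.c. as fragments by axillary trochar. Daily oral dosing started 14 days after implant, as a suspension in 2.5% emulphor EL-620/0.9% NaCl. Groups were 10 randomized mice.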

[21] = test system: Homo sapiens; test: In vivo inhibition of tumor growth MX-1 mammary model was evaluated at dose 1.50 mg/kg peroral administration; assay type: functional; details: route oral
[22] = test system: Homo sapiens; test: In vivo inhibition of tumor growth PANC-1 pancreatic model was evaluated at dose 1.50 mg/kg peroral administration; assay type: functional; details: route oral; summary of the method: as §3
[23] = test system: Homo sapiens; test: In vivo inhibition of tumor growth in BXPC-3 pancreatic model was evaluated at dose 0.75 mg/kg peroral administration; range is 60-79%; assay type: functional; details: route oral; summary of the method: as §3
[24] = test system: Homo sapiens; test: In vivo inhibition of tumor growth in BXPC-3 pancreatic model was evaluated at dose 1.50 mg/kg peroral administration; assay type: functional; details: route oral; summary of the method: as §3
[25] = test system: Homo sapiens; test: In vivo inhibition of tumor growth in CX-1 colon model was evaluated at dose 0.75 mg/kg peroral administration; assay type: functional; details: route oral; summary of the method: as §3
[26] = test system: Homo sapiens; test: In vivo inhibition of tumor growth in CX-1 colon model was evaluated at dose 1.50 mg/kg peroral administration; assay type: functional; details: route oral; summary of the method: as §3
[27] = test system: Homo sapiens; test: In vivo inhibition of tumor growth in GC3 colon model was evaluated at dose 0.38 mg/kg peroral administration; assay type: functional; details: route oral; summary of the method: as §3
[28] = test system: Homo sapiens; test: In vivo inhibition of tumor growth in HC1 colon model was evaluated at dose 0.75 mg/kg peroral administration; assay type: functional; details: route oral; summary of the method: as §4
[29] = test system: Homo sapiens; test: In vivo inhibition of tumor growth in HC1 colon model was evaluated at dose 1.50 mg/kg peroral administration; assay type: functional; details: route oral; summary of the method: as §4
[30] = test system: Homo sapiens; test: In vivo inhibition of tumor growth in LX-1 lung model was evaluated at dose 0.38 mg/kg peroral administration; assay type: functional; details: route oral; summary of the method: as §3
[31] = test system: Homo sapiens; test: In vivo inhibition of tumor growth in LX-1 lung model was evaluated at dose 0.75 mg/kg peroral administration; assay type: functional; details: route oral; summary of the method: as §3
[32] = test system: Homo sapiens; test: In vivo inhibition of tumor growth in MX-1 mammary model was evaluated at dose 0.75 mg/kg peroral administration; assay type: functional; details: route oral
[33] = test system: Homo sapiens; test: In vivo inhibition of tumor growth in PACA-2 pancreatic model was evaluated at dose 0.75 mg/kg peroral administration; assay type: functional; details: route oral; summary of the method: as §3
[34] = test system: Homo sapiens; test: In vivo inhibition of tumor growth in PACA-2 pancreatic model was evaluated at dose 1.50 mg/kg peroral administration; assay type: functional; details: route oral; summary of the method: as §3
[35] = test system: Homo sapiens; test: In vivo inhibition of tumor growth in IGROV1 ovarian model was evaluated at dose 1.50 mg/kg peroral administration; assay type: functional; details: IGROV-1, route oral; summary of the method: as §4
[36] = test system: Mus musculus; test: In vivo inhibition of tumor growth in C3H Mammary model was evaluated at dose 1.25 mg/kg peroral administration; range is 60-79%; assay type: functional; details: route oral; summary of the method: as §1
[37] = test system: Mus musculus; test: In vivo inhibition of tumor growth in C3H Mammary model was evaluated at dose 16 mg/kg peroral administration; assay type: functional; details: route oral; summary of the method: as §1

For CC/N=C/C1=C(O)O[C@H](COC)[C@@]2(C)C1=C(O)C(=O)C1=C2[C@H](OC(C)=O)C[C@]2(C)C(=O)CC[C@@H]12, the IC50 [1] was over 500 nM.

For COC[C@H]1OC(=O)c2coc3c2[C@@]1(C)C1=C(C3=O)[C@@H]2CC[C@H](O)[C@@]2(C)C[C@H]1OC(C)=O, the inhibition in vivo at 0.5 mg/kg [2] was under 60%, the inhibition in vivo at 1 mg/kg [3] was over 25% and the IC50 [1] was 0.5 nM.

COC[C@H]1OC(=O)c2coc3c2[C@@]1(C)C1=C(C3=O)[C@@H]2C[C@@H](OC(C)=O)C(=O)[C@@]2(C)C[C@H]1OC(C)=O gave an IC50 [1] of 309 nM.

C/N=C/C1=C(O)O[C@H](COC)[C@@]2(C)C1=C(O)C(=O)C1=C2[C@H](OC(C)=O)C[C@]2(C)C(=O)CC[C@@H]12 showed an IC50 [1] of over 500 nM.

COC[C@H]1OC(=O)c2coc3c2[C@@]1(C)C1=C(C3=O)[C@@H]2CCC(=O)[C@@]2(C)C[C@H]1OC(C)=O [WORTMANNIN] gave an inhibition in vivo at 0.75 mg/kg [4] of under 60%, an inhibition in vivo at 1.5 mg/kg [5] of over 25% and an inhibition in vivo at 0.75 mg/kg [6] of under 60%. The inhibition in vivo at 1.5 mg/kg [7] was over 25%, the inhibition in vivo at 0.75 mg/kg [8] was under 60% and the inhibition in vivo at 1.5 mg/kg [9] was over 25%. For the same compound, the inhibition in vivo at 2.5 mg/kg [10] was over 25%, the inhibition in vivo at 0.75 mg/kg [11] was under 60% and the inhibition in vivo at 1.5 mg/kg [12] was over 25%. For the same compound, the inhibition in vivo at 0.75 mg/kg [13] was under 60%, the inhibition in vivo at 1.5 mg/kg [14] was over 25% and the Inhibition [15] was <60% and >25%. For the same compound, the IC50 [1] was 4.2 nM, the inhibition in vivo at 0.75 mg/kg [16] was under 60% and the inhibition in vivo at 0.75 mg/kg [17] was under 60%. It also gave an inhibition in vivo at 1.5 mg/kg [18] of over 25%, an inhibition in vivo at 0.75 mg/kg [19] of over 25% and an inhibition in vivo at 0.75 mg/kg [20] of under 60%. For the same compound, the inhibition in vivo at 1.5 mg/kg [21] was over 25%, the inhibition in vivo at 1.5 mg/kg [22] was over 25% and the inhibition in vivo at 0.75 mg/kg [23] was 79%. For the same compound, the inhibition in vivo at 1.5 mg/kg [24] was over 25%, the inhibition in vivo at 0.75 mg/kg [25] was under 60% and the inhibition in vivo at 1.5 mg/kg [26] was over 25%. It also gave an inhibition in vivo at 0.38 mg/kg [27] of over 25%, an inhibition in vivo at 0.75 mg/kg [28] of under 60% and an inhibition in vivo at 1.5 mg/kg [29] of over 25%. The inhibition in vivo at 0.38 mg/kg [30] was under 60%, the inhibition in vivo at 0.75 mg/kg [31] was over 25% and the inhibition in vivo at 0.75 mg/kg [32] was under 60%. For the same compound, the inhibition in vivo at 0.75 mg/kg [33] was under 60%, the inhibition in vivo at 1.5 mg/kg [34] was over 25% and the inhibition in vivo at 1.5 mg/kg [35] was over 25%. For the same compound, the inhibition in vivo at 1.25 mg/kg [36] was 79%.

COC[C@H]1OC(=O)C23CC2COC2=C3[C@@]1(C)C1=C(C2=O)[C@@H]2CCC(=O)[C@@]2(C)C[C@H]1OC(C)=O (stereo not given in full) showed an IC50 [1] of over 500 nM.

COC[C@H]1OC(=O)C2=CCOC3=C2[C@@]1(C)C1=C(C3=O)[C@@H]2CCC(=O)[C@@]2(C)C[C@H]1OC(C)=O gave an IC50 [1] of 271 nM.

COC(=O)c1coc2c(O)c3c(c(C)c12)C=C[C@]1(C)C(=O)CC[C@@H]31 showed an inhibition in vivo at 16 mg/kg [37] of under 60% and an IC50 [1] of 4600 nM.

With COC[C@H]1OC(=O)c2coc3c2[C@@]1(C)C1=C(C3=O)[C@@H]2C[C@@H](O)C(=O)[C@@]2(C)C[C@H]1OC(C)=O the IC50 [1] was 153 nM.
